Experimental data as given in ChEMBL document CHEMBL2163203, “Conformationally-locked N-glycosides with selective β-glucosidase inhibitory activity: identification of a new non-iminosugar-type pharmacological chaperone for Gaucher disease” (J Med Chem, 2012).
The source made the active and inactive calls. The calls are words filed in the database; no cut-off is given here.

Tests used:
Prunus dulcis = experiment: Inhibition of almond beta-glucosidase at 2 mM after 10 to 30 mins by spectrophotometric analysis
Method in brief: (§1)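 Enzyme added to substrate with or without inhibitor in phosphate buffer (phosphate–citrate for α-/β-mannosidase and amyloglucosidase) at each enzyme's optimal pH; 10–30 min at 37 °C (55 °C amyloglucosidase), aiming at 10–20% conversion. Stopped with 1 M Na₂CO₃, A405; trehalase stopped by heating, GLC-Trinder added, A492. Ki from Lineweaver–Burk and double-reciprocal analysis, substrate near Km.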

Canavalia ensiformis = experiment: Inhibition of jack bean alpha-mannosidase at 2 mM after 10 to 30 mins by spectrophotometric analysis; method in brief: as §1
Saccharomyces cerevisiae [1] = experiment: Inhibition of yeast alpha-glucosidase using at 2 mM after 10 to 30 mins by spectrophotometric analysis; method in brief: as §1
[2] = Competitive inhibition of bovine beta-glucosidase isolated from liver after 10 to 30 mins by Lineweaver-Burk plot analysis; design: species or system Bos taurus; method in brief: as §1
[3] = target: Alpha-galactosidase (Coffea arabica) (UniProt Q42656); experiment: Inhibition of green coffee alpha galactosidase at 2 mM after 10 to 30 mins by spectrophotometric analysis; method in brief: as §1
Alpha-galactosidase (Coffea arabica), sequence (Q42656 16-378 limits assumed): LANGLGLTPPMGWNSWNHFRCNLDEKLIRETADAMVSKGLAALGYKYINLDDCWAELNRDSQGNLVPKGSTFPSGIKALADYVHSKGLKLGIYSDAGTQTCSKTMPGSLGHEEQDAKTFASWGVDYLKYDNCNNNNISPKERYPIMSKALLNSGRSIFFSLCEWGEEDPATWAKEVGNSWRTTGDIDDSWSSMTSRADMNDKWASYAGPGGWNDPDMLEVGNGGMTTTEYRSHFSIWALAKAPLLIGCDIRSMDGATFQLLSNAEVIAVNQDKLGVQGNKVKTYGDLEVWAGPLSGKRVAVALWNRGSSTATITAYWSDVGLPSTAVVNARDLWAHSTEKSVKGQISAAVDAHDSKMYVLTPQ

Saccharomyces cerevisiae [4] = experiment: Inhibition of yeast isomaltase at 2 mM after 10 to 30 mins by spectrophotometric analysis; method in brief: as §1
[5] = target: T1, Lysosomal acid glucosylceramidase (Homo sapiens) (UniProt P04062); experiment: Inhibition of human beta-glucocerebrosidase at 100 uM relative to control; details: values are per cent of control
T1 sequence (whole entry): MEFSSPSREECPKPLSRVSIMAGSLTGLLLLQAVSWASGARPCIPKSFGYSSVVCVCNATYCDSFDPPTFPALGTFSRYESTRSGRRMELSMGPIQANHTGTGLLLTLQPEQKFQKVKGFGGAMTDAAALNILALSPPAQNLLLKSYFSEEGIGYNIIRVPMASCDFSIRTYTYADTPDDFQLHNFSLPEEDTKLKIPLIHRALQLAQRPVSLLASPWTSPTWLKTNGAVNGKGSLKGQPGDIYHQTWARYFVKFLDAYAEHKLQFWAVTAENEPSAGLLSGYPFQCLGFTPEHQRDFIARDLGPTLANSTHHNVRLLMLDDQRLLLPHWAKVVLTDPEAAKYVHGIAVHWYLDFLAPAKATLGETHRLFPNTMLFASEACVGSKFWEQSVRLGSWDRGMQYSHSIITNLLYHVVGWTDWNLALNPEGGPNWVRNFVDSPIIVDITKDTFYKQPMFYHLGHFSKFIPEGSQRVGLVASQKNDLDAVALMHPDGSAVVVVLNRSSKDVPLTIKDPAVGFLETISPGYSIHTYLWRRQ

Penicillium decumbens = experiment: Inhibition of Penicillium decumbens naringinase at 2 mM after 10 to 30 mins by spectrophotometric analysis; method in brief: as §1
Aspergillus niger = experiment: Inhibition of Aspergillus niger amyloglucosidase at 2 mM after 10 to 30 mins by spectrophotometric analysis; method in brief: as §1
[6] = target: T2, Uncharacterized protein (Sus scrofa) (UniProt I3LIR5); experiment: Inhibition of pig trehalase isolated from kidney using alpha,alpha'-trehalose as substrate at 2 mM after 10 to 30 mins by spectrophotometric analysis; method in brief: as §1
T2 sequence (whole entry): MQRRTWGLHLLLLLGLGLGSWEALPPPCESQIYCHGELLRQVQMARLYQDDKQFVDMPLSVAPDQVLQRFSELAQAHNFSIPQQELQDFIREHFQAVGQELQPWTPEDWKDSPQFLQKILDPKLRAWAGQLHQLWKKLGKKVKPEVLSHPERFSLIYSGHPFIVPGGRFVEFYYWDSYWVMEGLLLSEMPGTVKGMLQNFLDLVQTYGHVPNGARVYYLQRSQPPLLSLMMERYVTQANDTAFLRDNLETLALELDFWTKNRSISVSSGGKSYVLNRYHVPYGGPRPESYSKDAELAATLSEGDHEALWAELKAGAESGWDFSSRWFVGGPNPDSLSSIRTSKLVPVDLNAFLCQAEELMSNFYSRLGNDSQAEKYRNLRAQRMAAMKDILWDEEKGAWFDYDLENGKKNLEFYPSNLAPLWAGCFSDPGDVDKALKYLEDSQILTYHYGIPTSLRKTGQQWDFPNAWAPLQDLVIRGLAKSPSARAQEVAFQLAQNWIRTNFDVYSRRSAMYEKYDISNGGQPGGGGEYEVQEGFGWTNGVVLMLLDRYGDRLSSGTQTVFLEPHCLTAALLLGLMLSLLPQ

[7] = target: Beta-galactosidase (Escherichia coli) (UniProt Q8VNN2); experiment: Inhibition of Escherichia coli beta galactosidase at 2 mM after 10 to 30 mins by spectrophotometric analysis; method in brief: as §1
Beta-galactosidase (Escherichia coli), sequence (Q8VNN2 whole entry, looked up): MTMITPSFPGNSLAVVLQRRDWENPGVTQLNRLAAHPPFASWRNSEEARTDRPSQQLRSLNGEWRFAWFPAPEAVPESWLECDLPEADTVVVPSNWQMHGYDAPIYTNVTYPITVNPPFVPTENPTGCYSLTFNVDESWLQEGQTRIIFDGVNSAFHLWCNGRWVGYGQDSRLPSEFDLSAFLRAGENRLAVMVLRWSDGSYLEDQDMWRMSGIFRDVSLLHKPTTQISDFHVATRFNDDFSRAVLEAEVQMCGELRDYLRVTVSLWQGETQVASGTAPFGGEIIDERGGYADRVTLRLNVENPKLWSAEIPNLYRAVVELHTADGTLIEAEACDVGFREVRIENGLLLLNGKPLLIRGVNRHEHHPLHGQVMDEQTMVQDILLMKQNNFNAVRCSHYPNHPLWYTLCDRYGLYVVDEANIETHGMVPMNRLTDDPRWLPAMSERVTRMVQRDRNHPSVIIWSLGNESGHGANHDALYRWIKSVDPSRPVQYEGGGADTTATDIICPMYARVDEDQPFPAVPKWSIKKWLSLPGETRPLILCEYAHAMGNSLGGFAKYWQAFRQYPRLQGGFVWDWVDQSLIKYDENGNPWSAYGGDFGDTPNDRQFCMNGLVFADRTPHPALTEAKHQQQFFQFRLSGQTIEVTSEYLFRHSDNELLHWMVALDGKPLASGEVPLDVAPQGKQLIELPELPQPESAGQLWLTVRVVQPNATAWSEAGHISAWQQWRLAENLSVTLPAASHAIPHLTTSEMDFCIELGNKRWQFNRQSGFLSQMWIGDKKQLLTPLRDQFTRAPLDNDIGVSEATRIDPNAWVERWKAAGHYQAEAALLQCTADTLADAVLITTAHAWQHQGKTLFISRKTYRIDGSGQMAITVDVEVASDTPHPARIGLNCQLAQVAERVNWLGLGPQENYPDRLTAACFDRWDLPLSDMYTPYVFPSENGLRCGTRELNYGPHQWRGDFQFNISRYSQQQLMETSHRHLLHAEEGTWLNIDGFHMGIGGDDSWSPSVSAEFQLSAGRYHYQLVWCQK

Helix pomatia = experiment: Inhibition of Helix pomatia beta-mannosidase at 2 mM after 10 to 30 mins by spectrophotometric analysis; method in brief: as §1

Row | SMILES | inhibition (Prunus dulcis) | inhibition (Canavalia ensiformis) | inhibition (Saccharomyces cerevisiae [1]) | Ki [2] | inhibition [3] | inhibition (Saccharomyces cerevisiae [4]) | residual activity [5] | inhibition (Penicillium decumbens) | inhibition (Aspergillus niger) | inhibition [6] | inhibition [7] | inhibition (Helix pomatia)
1 | CCCCCCCCCCCCSC1=N[C@H]2O[C@H](CO)[C@@H](O)[C@H](O)[C@H]2O1 | inactive | inactive | inactive | 73 µM | inactive | inactive | 87% | inactive | inactive | inactive | inactive | inactive
2 | OC[C@H]1O[C@@H]2N=C(SCc3ccccc3)O[C@@H]2[C@@H](O)[C@@H]1O | inactive | inactive | inactive | 210 µM | inactive | inactive | 88% | inactive | inactive | inactive | inactive | inactive
3 | CCCCCCCCSC1=N[C@H]2O[C@H](CO)[C@@H](O)[C@H](O)[C@H]2O1 | inactive | inactive | inactive | 280 µM | inactive | inactive | 91% | inactive | inactive | inactive | inactive | inactive
4 | CCCCCCCCCCCCCCCCSC1=N[C@H]2O[C@H](CO)[C@@H](O)[C@H](O)[C@H]2O1 | inactive | inactive | inactive | 52 µM | inactive | inactive | 86% | inactive | inactive | inactive | inactive | inactive
5 | O=C(NCCCCCCSC1=N[C@H]2O[C@H](CO)[C@@H](O)[C@H](O)[C@H]2O1)C12CC3CC(CC(C3)C1)C2 | inactive | inactive | inactive | 230 µM | inactive | inactive | 91% | inactive | inactive | inactive | inactive | inactive
6 | C=CCSC1=N[C@H]2O[C@H](CO)[C@@H](O)[C@H](O)[C@H]2O1 | inactive | inactive | inactive | 220 µM | inactive | inactive | 97% | inactive | inactive | inactive | inactive | inactive
7 | CCCCSC1=N[C@H]2O[C@H](CO)[C@@H](O)[C@H](O)[C@H]2O1 | inactive | inactive | inactive | 580 µM | inactive | inactive | 92% | inactive | inactive | inactive | inactive | inactive
8 | CCCCCCCSC1=N[C@H]2O[C@H](CO)[C@@H](O)[C@H](O)[C@H]2O1 | inactive | inactive | inactive | 310 µM | inactive | inactive | 91% | inactive | inactive | inactive | inactive | inactive
